According to paper PMC10041999 (Journal of chemical information and modeling, 2022):

Biological target: T1, VapC1 (Haemophilus influenzae, UniProt Q4QNL7)
T1 sequence (Q4QNL7 1-134): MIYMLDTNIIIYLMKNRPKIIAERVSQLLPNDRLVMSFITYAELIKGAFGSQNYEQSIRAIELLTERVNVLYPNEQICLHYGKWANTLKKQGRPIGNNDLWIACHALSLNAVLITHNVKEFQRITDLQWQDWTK
Assay: Biochemical VapC1 ribonuclease activity assay
Design: species or system nontypeable Haemophilus influenzae
How it was run: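 Purified VapC1 (296 nM final) was preincubated with test compound, aurintricarboxylic acid positive control or DMSO for 30 min at room temperature in 1X RNaseAlert reaction buffer. Custom RNA substrate (5' Cy5, 3' Iowa Black RQ quencher; 100 nM final) was then added. Fluorescence (Ex 618, Em 671 nm) was read immediately and at 75 min. Activity was taken as the change between readings. Concentration-response used eleven concentrations.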

Compound: Clc1ccc(C(c2ccc(Cl)cc2)n2cc[n+](C[C@@H](OCc3ccc(Cl)cc3Cl)c3ccc(Cl)cc3Cl)c2)cc1 [NCGC00015233]
- VapC1 inhibitor (result in words): confirmed VapC1 inhibtors
